Compound activity from PubChem.
APJ ag – agonists of human apelin receptor APJ, primary screen, CHO-K1 cells, PathHunter beta-arrestin, luminescence; P35414; 0% DMSO wells, 100% apelin; activation, % at 20 µM; 0.11% of 330,000 active; AID 2520, 2010;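 active means activation more than six SD over the plate average, tested at 20 µM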;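 further: 0% = DMSO alone and 100% = apelin-13 at 10 nM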
Target sequence (P35414 whole entry, looked up): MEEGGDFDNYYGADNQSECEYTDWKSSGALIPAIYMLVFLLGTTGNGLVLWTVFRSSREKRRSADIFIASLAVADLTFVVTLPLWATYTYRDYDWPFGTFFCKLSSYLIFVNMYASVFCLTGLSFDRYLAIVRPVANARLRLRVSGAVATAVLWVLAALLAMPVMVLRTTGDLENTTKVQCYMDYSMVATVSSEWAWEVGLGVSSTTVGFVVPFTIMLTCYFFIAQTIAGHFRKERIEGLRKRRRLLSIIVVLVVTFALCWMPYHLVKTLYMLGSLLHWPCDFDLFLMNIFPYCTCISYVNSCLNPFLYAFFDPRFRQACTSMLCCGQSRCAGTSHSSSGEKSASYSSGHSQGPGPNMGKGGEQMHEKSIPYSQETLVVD
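Material: engineered CHO-K1 APJ arrestin reporter cells; amount: 1000 CHO-K1 reporter cells seeded per well; incubation: compound stimulation 90 min at 25 °C, detection 60 min; signal: luminescent beta-gal fragment complementation, chemiluminescent substrate; read-out basis: APJ agonist activity; controls: DMSO-only wells as negative, 10 nM Apelin-13 as positive control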
CXCR6 inh – CXCR6 receptor inhibitors, primary screen, cell-based, beta-arrestin, luminescence, CHO-K1 PathHunter, 1536-well. inhibition, % at 20 µM. 0.36% of 360,000 active. C-X-C chemokine receptor type 6 (Homo sapiens), O00574; in the data active means inhibition above about 34%, passing the limit was not always enough;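 further: antagonist mode with CXCL16 agonist at 10 nM final; 0% = 10 nM CXCL16 with DMSO and 100% = unstimulated wells without agonist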
APJ antagonist – antagonists of human apelin receptor APJ, primary screen, CHO-K1 cells, beta-arrestin complementation, luminescence. P35414. inhibition, % at 20 µM. 0.32% of 330,000 active. AID 2521, 2010;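 active means inhibition above about 40% at 20 µM, limit read from the data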;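 further: cells challenged with 10 nM apelin-13 agonist together with compound; plate controls were apelin-13 plus DMSO wells for no effect and DMSO wells lacking apelin-13 for full effect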
H9c2 TAG inh – inhibitors of triacylglycerol accumulation, primary screen, cell-based, uHTS, fluorescence, H9c2. AID 651582, 2012. inhibition, % at 12.5 µM. H9c2 cells, Nile Red lipid (TAG) fluorescence; cells loaded with 200 µM oleic acid. 0.66% of 230,000 active;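 active means pattern-corrected inhibition of lipid staining of at least 50% with the nuclear-stain viability signal not falling by more than 50%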;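 further: 0% = DMSO wells and 100% = triacsin C control wells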
CCR6 antag – CCR6 receptor antagonists, primary screen, cell-based, CHO-K1, luminescence, beta-arrestin, uHTS; inhibition, % at 20 µM; 0.49% of 340,000 active; CHO-K1 CCR6 PathHunter beta-arrestin, CCL20-stimulated; C-C chemokine receptor type 6 (Homo sapiens), P51684;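 active means compounds whose inhibition of the agonist-driven luminescence signal at 20 µM reaches about 50%, limit read from the data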;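 further: cells stimulated with CCL20 at 14 nM final; plate controls were DMSO with CCL20 for no effect and DMSO without agonist for full effect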
EBI2 antag – EBI2 receptor antagonists, beta-arrestin recruitment, primary screen, cell-based, luminescence, 7a,25-OHC stimulation, uHTS; inhibition, % at 5 µM; 0.81% of 360,000 active; G-protein coupled receptor 183 (Homo sapiens), P32249; 7a,25-OHC stimulated; AID 651636, 2012; in the data active means inhibition above about 38%;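 further: enzyme fragment complementation signal reports receptor beta-arrestin coupling in cells; 0% = agonist plus DMSO wells and 100% = wells without agonist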
An asterisk follows results filed as active; . = not tested or not shown; ! = repeats disagree. In the library only some 1.9% were active in any assay of this set; here they are far more common.

SMILES	APJ ag	CXCR6 inh	APJ antagonist	H9c2 TAG inh	CCR6 antag	EBI2 antag
CN(C)CCn1c2ccccc2c2nc3ccc([N+](=O)[O-])cc3cc21	-4	-11	6	56*	12	26
CCCCC1C(=O)N(c2ccccc2)N(c2ccc(O)cc2)C1=O (centres undefined)	-7	43*	22	91	57*	22
O=c1nc2cccc3c2=c(/c1=C(\O)c1ccccc1)c1ccccc1c3=O	1	31	26	.	52*	2
O=C1Nc2ccccc2C1=Nc1ccc(-c2nnc3n2CCCCC3)cc1	-4	4	-14	6	62*!	14
O=C(Nc1ccccc1N1CCOCC1)c1ccc(Br)o1	-4	1	4	.	51*	7
Cc1cc(NCCCn2ccnc2)n2ncc(-c3ccc(Cl)cc3)c2n1	2	-6	-11	.	-4	45*
Cc1cc(S(=O)(=O)c2ccc([N+](=O)[O-])cn2)ccc1Br	19	16	-35	89	-6	13
Cc1cc2c(C)nc(N/N=C/c3ccc([N+](=O)[O-])cc3)nc2o1	.	4	.	.	108*	1
COc1cc(OC)cc(C(=O)N2CCN(C3CCC(C)CC3)CC2)c1 (centres undefined)	.	6	.	5	2	2
CCN(CC)c1ccc(N=Nc2nn(C)c(C)c2[N+](=O)[O-])cc1	-7	39	55*	-14	64*	20
CC(=O)/C=C1/C(=O)Nc2ccccc21	-10	31	92*	4	76*	11
CCN1C/C(=C/c2ccc(OC)c(O)c2)C(=O)/C(=C/c2ccc(OC)c(O)c2)C1	-3	-1	19	0	13	-10
COc1cc2c3nnc(-c4ccc(F)cc4)c-3cn(Cc3ccc(F)cc3)c2cc1OC	4	6	27	33	13	7
CN(Cc1ccccc1)S(=O)(=O)c1ccc(NC(=S)NC(=O)C2CCCCC2)cc1	-4	33	5	.	51*	18
N#CC1C(=O)NC(c2ccccc2)=CC1c1ccccc1 (centres undefined)	.	22	.	6	52*	-16
Cc1nc([N+](=O)[O-])c(Br)n1Cc1ccc(Cl)c(Cl)c1	.	6	.	44	8	50*
O=[N+]([O-])c1ccccc1Nc1ccccc1	-4	13	24	-3	21	5
CS(=O)(=O)N(CC(=O)N1CCOCC1)c1ccccc1Br	0	0	5	.	2	-11
COc1cc(Nc2ncc3c(n2)CCN(C(=O)Nc2ccc(C(C)C)cc2)C3)cc(OC)c1OC	.	-11	.	33	.	1
N#C/C(=C/c1ccc(-c2cccc([N+](=O)[O-])c2)o1)C(=O)Nc1nc(-c2cccs2)cs1	.	22	.	9	69*	7
CC[C@@H](C)[C@H](CN[C@H](CNC)C(C)C)NC[C@@H](C)c1ccc(CC(C)C)cc1	-7	17	20	127*	33	-19
O=C(CS(=O)(=O)Cc1ccccc1)c1ccccc1	.	5	.	7	.	16
CC(C)(C)C(=O)Nc1ccc(/C=C/C(=O)c2ccco2)cc1	-5	6	-10	.	14	12
O=C(NC(=S)N1CCN(c2nc(-c3ccccc3)cs2)CC1)c1cncc(Br)c1	-4	38	7	-6	57*	14
COc1ccccc1OCC(=O)NCC1CCCN(Cc2cnn(C(C)C)c2)C1 (centres undefined)	-2	0	6	18	6	-7
SMILES	APJ ag	CXCR6 inh	APJ antagonist	H9c2 TAG inh	CCR6 antag	EBI2 antag
COc1ccc(/C(C)=N/Nc2ncc(Cl)cc2Cl)c(O)c1	-1	2	11	.	22	43*
CC1OC2CC(=O)OC2C2=C1C(=O)c1c(O)cccc1C2=O (centres undefined)	.	79*	.	.	.	-28
COCCCNC(=O)C1CCC(CNS(=O)(=O)c2ccc(Cl)cc2)CC1 (centres undefined)	-4	4	6	-4	0	6
O=C(CCl)N=c1sccn1Cc1ccccc1Cl	-3	1	-7	76*	13	-10
CCOC(=O)c1c(NC(=O)c2ccn(CC)n2)sc2c1CCC2	-2	6	4	.	12	-3
Cc1ccc(N(CC(=O)Nc2cccc(Cl)c2C)S(C)(=O)=O)cc1	-1	11	-9	.	-2	8
Cc1ccc(Oc2ccc(NC(=O)C3=CC=CN4CCS(=O)(=O)N=C34)cc2)cc1	-1	2	16	21	2	6
COc1ccc(/C(N)=N/OC(=O)c2cccc([N+](=O)[O-])c2)cc1OC	20	-8	-38	-11	-3	5
O=C(O)CC1S/C(=N/N=C/c2ccc(-c3ccc(Cl)c([N+](=O)[O-])c3)o2)NC1=O (centres undefined)	-5	15	10	5	58*	1
Nc1nn(-c2ccccc2)c(N)c1N=Nc1cccc(F)c1	5	-12	-35	54*	13	-9
CN1/C(=C/C(=O)c2nc(S(C)(=O)=O)ncc2Cl)C(C)(C)c2ccccc21	-3	35	24	.	37	58*
O=[N+]([O-])c1ccc(C=CC=Cc2ccccc2)cc1	.	2	.	7	.	1
O=C(Nc1ccc2[nH]c(=O)[nH]c2c1)c1ccc([N+](=O)[O-])o1	17	-12	-15	53*	-8	-24
Nc1c(Cl)cc2c(c1Oc1ccccc1)C(=O)c1ccccc1C2=O	2	38*	6	.	22	10
CC(C)(C)c1ccccc1OCCCCCn1ccnc1	-3	0	18	-17	20	3
C/C(=N\NC(=O)c1ccc(Cl)cc1)c1ccc2[nH]ccc2c1	-4	-3	-5	.	-1	-12
C=C1C(=O)OC2CC1C(O)CC(C)=CCCC(C)=CC(O)CC2C (centres undefined)	.	7	.	100	12	0
O=C(c1ccc([N+](=O)[O-])cc1)N1CCN(Cc2ccccc2)CC1	-3	-2	2	.	8	16
